# From article PMC3999706 (Biochemistry, 2013)
# Values joined by “and” are separate entries in the source; they are usually repeats but may differ in a detail not shown here. Identical values can stand only once. Like-named read-outs stand apart in the source and are kept apart here.
# Key:
# [1] = system: Fe(II) Vc H-NOX; experiment: Stopped-flow kinetics and affinity of gaseous ligand binding to Fe; parameters: species or system Vibrio cholerae; conditions: for koff / Kd: Fe(II) Vc H-NOX, NO: 6c complex; for koff: displacement method; for Kd: calculated from kon and koff; for koff of 5c Vc H-NOX-NO complex, fast phase / koff of 5c Vc H-NOX-NO complex, slow phase: displacement with CO/dithionite
# [2] = molecular target: Ferrous Ns H-NOX; conditions: ref [5], cited from earlier work
# [3] = molecular target: sGC; conditions: 6c complex, ref [5], cited from earlier work
# [4] = molecular target: Fe(III) Vc H-NOX (Vibrio cholerae, UniProt Q9KLM3); experiment: biochemical; type: binding
# [5] = system: Fe(II) Vc H-NOX; experiment: Autoxidation of Fe; type: biochemical, Vibrio cholerae
# How it was run: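 Recombinant Vc H-NOX was expressed in E. coli Rosetta 2(DE3)pLysS (heme and δ-aminolevulinic acid supplemented, IPTG, 48 h at 20 °C) and purified on TALON resin. The anaerobic Fe(II) protein was mixed with O2 by stopped-flow in 20 mM HEPES pH 7.3, 50 mM NaCl, 10% glycerol. Spectral changes were followed by diode-array over 65.5 s, and kobs was taken from single-exponential fits under pseudo-first-order conditions.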
# [6] = system: Fe(II) Ns H-NOX; conditions: ref [14]; cited from earlier work
# [7] = estimated by computer simulation of A420 time courses
molecule,measurement,setting,value
"[C-]#[O+] [CO, Carbon monoxide]",koff,[1]; 24 °C,0.85 s⁻¹
same,Kd,[1],0.77 µM
same,Kd,[2]; read-out: KD(CO) of ferrous Ns H-NOX,1.4 µM
same,Kd,[3]; read-out: affinity of CO for sGC (KD),260 µM
"c1c[nH]cn1 [Im, imidazole]",Kd,[4],4200 µM
O=O [O2],second order reaction rate constant (slope of kobs versus [O2]),"[5]; 3 μM Fe(II) Vc H-NOX, 100-600 μM O2, 24 °C, A429",4.8 M⁻¹ s⁻¹
same,autoxidation rate of Fe(II) Vc H-NOX to ferric state (k4),[5]; k4 = slope × KD(O2),0.06 s^−1 and ~ 0.06 s^−1
same,autoxidation rate of Fe(II) Ns H-NOX,[6],~ 0.05 hr^−1 and 0.05 hr^−1
same,Kd,"[2]; read-out: KD for O2 of Ns H-NOX, measured using a high pressure cell",13000 µM
nitric oxide [NO],koff,[1]; 24 °C,0.3 s⁻¹
same,Kd,[1],0.00027 µM
same,k1 (second NO binding to 6c complex),[1]; [7],2.5e+07 M⁻¹ s⁻¹
same,k-1 (dissociation of quaternary complex),[1]; [7],4500 s⁻¹
same,k2 (limiting rate of 5c heme-NO complex formation),"[1]; excess NO, hyperbolic fit of kobs versus [NO], 24 °C",720 s⁻¹
same,"koff of 5c Vc H-NOX-NO complex, fast phase","[1]; excess NO, 29% overall reaction",0.01 s⁻¹
same,"koff of 5c Vc H-NOX-NO complex, slow phase","[1]; excess NO, 71% overall reaction",0.001 s⁻¹
same,overall conversion rate of 6c to 5c Vc H-NOX-NO complex,"[1]; stoichiometric NO (2.5 μM each), 24 °C, global analysis",~ 0.01 s^−1
same,"koff of 5c Vc H-NOX-NO complex, fast phase","[1]; stoichiometric NO, 16% overall reaction",0.01 s⁻¹
same,"koff of 5c Vc H-NOX-NO complex, slow phase","[1]; stoichiometric NO, 84% overall reaction",0.001 s⁻¹
same,k-2 (re-association of NO with 5c Vc H-NOX),[1]; y-intercept of kobs versus low [NO],1.9 s⁻¹
same,Kd,[2]; read-out: KD(NO) of ferrous Ns H-NOX,0.00017 µM
same,Kd,[3]; read-out: affinity of NO for sGC (KD),0.054 µM
